Drawing on ChEMBL document CHEMBL1811809, “Design, synthesis and in vitro drug release investigation of new potential 5-FU prodrugs” (Eur J Med Chem, 2011), this text covers IC50 and half-life for eight compounds.

Series [1] deals with MCF7. Nature of the series: Antiproliferative activity against human MCF7 cells after 48 hrs by resazurin reduction test. Format: functional, cell-based. The conditions noted are these: MCF7, 48 h. An outline of the steps: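 MCF 7 and PA 1 cells were kept as monolayers in MEM with 10% fetal calf serum, 1 mM pyruvate, vitamins, non-essential amino acids and gentamicin, at 37 °C and 5% CO₂. Cells were seeded at 5 × 10³ per well, left 16 h, then exposed continuously for 48 h; DMSO was 0.5% (v/v).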
On the technique in general: Alamar Blue is a resazurin reagent that responds to reducing activity.

The subject of series [2] is PA-1. Nature of the series: Antiproliferative activity against human PA1 cells after 48 hrs by resazurin reduction test. In kind it is functional, cell-based. The conditions noted are these: PA-1, 48 h. An outline of the steps: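 MCF 7 and PA 1 cells were kept as monolayers in MEM with 10% fetal calf serum, 1 mM pyruvate, vitamins, non-essential amino acids and gentamicin, at 37 °C and 5% CO₂. Cells were seeded at 5 × 10³ per well, left 16 h, then exposed continuously for 48 h; DMSO was 0.5% (v/v). Resazurin in serum- and phenol red-free MEM was added for 1 h at 37 °C, fluorescence read at ex 530/em 590 nm, and IC₅₀ taken from blank-corrected percent-of-control curves.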

Series [3] in a line: Antiproliferative activity against human fibroblasts after 48 hrs by resazurin reduction test. In kind it is cell-based. The conditions noted are these: Fibroblast.
Series [4] in a line: Stability of the compound in PBS buffer assessed as degradation half life at 37 degC by HPLC analysis. Format: physicochemical. An outline of the steps: (§1)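 Each compound came from a 10 mM stock in methanol or methanol/acetonitrile 85:15, diluted 1:10 into PBS, MEM or human plasma and held at 37 ± 2 °C. Aliquots taken over time were quenched with equal-volume 10 mM ammonium formate pH 3, centrifuged, filtered, diluted 3:10 and run on gradient HPLC-UV (ammonium formate pH 3/acetonitrile; 264/258 nm). Half-lives came from log concentration versus time plots, usually in triplicate.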

A short description of series [5]: Stability of the compound in MEM assessed as degradation half life at 37 degC by HPLC analysis. In kind it is physicochemical. A digest of the protocol: as §1
Series [6] is described as follows: Stability of the compound assessed as degradation half life in presence of plasma at 37 degC by HPLC analysis. Format: ADME, cell-free. A digest of the protocol: as §1

Molecules are shown by their SMILES.

Take `CC(=O)OC[C@H]1O[C@@H](n2cc(F)c(=O)[nH]c2=O)[C@H](F)[C@@H](OC(C)=O)[C@@H]1OC(C)=O`: the IC50 in series [1], in series [2] and in series [3] was more than 50 µM throughout.
Take `CC(=O)OC[C@H]1O[C@@H](NC(=O)CCCN(C)C(=O)n2cc(F)c(=O)[nH]c2=O)[C@H](F)[C@@H](OC(C)=O)[C@@H]1OC(C)=O`: the IC50 in series [1], in series [2] and in series [3] was more than 50 µM throughout.
Consider `O=c1[nH]cc(F)c(=O)[nH]1` [FLUOROURACIL], for which the half-inhibitory concentration (IC50) (as a rule, the point on the concentration scale where inhibition reaches its midpoint) came to 5 µM in series [2] and 11 µM in series [3].
Consider `CC(=O)OC[C@H]1O[C@@H](Oc2ccc(N(C)C(=O)n3cc(F)c(=O)[nH]c3=O)cc2)[C@H](F)[C@@H](OC(C)=O)[C@@H]1OC(C)=O`, for which the IC50 in series [1], in series [2] and in series [3] was more than 50 µM in each case.
With `CC(=O)OC[C@H]1O[C@@H](NC(=O)CCCCCNC(=O)n2cc(F)c(=O)[nH]c2=O)[C@H](F)[C@@H](OC(C)=O)[C@@H]1OC(C)=O`, the concentration for half-maximal inhibition (IC50) in series [1] turned out to be 8.1 µM; in series [2] it was 4 µM; in series [3] it was 5 µM. The half-life (as a rule, how long it takes for the measured level to halve) came out at 11 min in series [4], 8 min in series [5] and 17 min in series [6].
`CC(=O)OC[C@H]1O[C@@H](NC(=O)Cn2cc(F)c(=O)[nH]c2=O)[C@H](F)[C@@H](OC(C)=O)[C@@H]1OC(C)=O`: the IC50 in series [1], in series [2] and in series [3] was more than 50 µM in each case.
As to `CC(=O)OC[C@H]1O[C@@H](NC(=O)CCCNC(=O)n2cc(F)c(=O)[nH]c2=O)[C@H](F)[C@@H](OC(C)=O)[C@@H]1OC(C)=O`, the values for the IC50 in series [1], in series [2] and in series [3] were 23 µM, 6 µM and 15 µM, respectively. Further, the half-life came to 8 min in series [4], 6 min in series [5] and 10 min in series [6].
As for `CC(=O)OC[C@H]1O[C@@H](NC(=O)CNC(=O)n2cc(F)c(=O)[nH]c2=O)[C@H](F)[C@@H](OC(C)=O)[C@@H]1OC(C)=O`, the concentration for half-maximal inhibition (IC50) in series [1] came to 11 µM; in series [2] it was 3 µM; in series [3], 6.4 µM. Besides, the half-life in series [4] turned out to be 3 min; in series [5] it was 2 min; in series [6] it was 6 min.
